According to ChEMBL document CHEMBL1137710, “Synthesis and in vitro antitumor activity of new quinoxaline derivatives” (2009):

Experiments:
Assay type in all cases: functional
[1] = system: NCI-H322M; experiment: Growth inhibition of human NCI-H322M cells after 48 hrs by sulforhodamine B assay
Method in brief: (§1)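 NCI 60-human-tumor-cell-line panel, with compounds tested over a 5-log dose range. Values are taken from dose-response curves as log10 molar concentrations: GI50 is 50% net growth inhibition, TGI is total growth inhibition, and LC50 is 50% net cell death.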

[2] = system: IGROV-1; experiment: Growth inhibition of human IGROV1 cells after 48 hrs by sulforhodamine B assay; settings: IGROV-1, 48 h; method in brief: as §1
[3] = system: MDA-MB-435; experiment: Growth inhibition of human MDA-MB-435 cells after 48 hrs by sulforhodamine B assay; settings: MDA-MB-435, 48 h; method in brief: as §1
[4] = system: OVCAR-5; experiment: Growth inhibition of human OVCAR5 cells after 48 hrs by sulforhodamine B assay; settings: OVCAR-5, 48 h; method in brief: as §1
[5] = system: SK-MEL-5; experiment: Growth inhibition of human SK-MEL-5 cells after 48 hrs by sulforhodamine B assay; settings: SK-MEL-5, 48 h; method in brief: as §1
[6] = system: UACC-257; experiment: Growth inhibition of human UACC257 cells after 48 hrs by sulforhodamine B assay; settings: UACC-257, 48 h
Method in brief: (§2)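 Run in the NCI 60-human-tumour-cell-line panel, tested over a 5-log dose range. Dose–response curves gave three values per cell line, each as a log10 molar concentration: GI50 (50% inhibition of net cell growth), TGI (total inhibition of net growth) and LC50 (50% net cell death). The mean graph midpoint is the arithmetic mean over all lines, with insensitive lines entered at the highest concentration tested.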

[7] = system: NCI-H460; experiment: Anticancer activity against human NCI-H460 cells assessed as cell growth at 100 uM after 48 hrs by sulforhodamine B assay; settings: NCI-H460, 48 h, read-out: Activity
[8] = system: U-251; experiment: Growth inhibition of human U251 cells after 48 hrs by sulforhodamine B assay; settings: U-251, 48 h; method in brief: as §2
[9] = system: OVCAR-4; experiment: Growth inhibition of human OVCAR4 cells after 48 hrs by sulforhodamine B assay; settings: OVCAR-4, 48 h; method in brief: as §1
[10] = system: 786-0; experiment: Growth inhibition of human 786-0 cells after 48 hrs by sulforhodamine B assay; settings: 786-0, 48 h; method in brief: as §1
[11] = system: HOP-62; experiment: Growth inhibition of human HOP62 cells after 48 hrs by sulforhodamine B assay; settings: HOP-62, 48 h; method in brief: as §1
[12] = system: MCF7; experiment: Anticancer activity against human MCF7 cells assessed as cell growth at 100 uM after 48 hrs by sulforhodamine B assay; settings: MCF7, 48 h, read-out: Activity
[13] = system: TK-10; experiment: Growth inhibition of human TK10 cells after 48 hrs by sulforhodamine B assay; settings: TK-10, 48 h; method in brief: as §2
[14] = system: PC-3; experiment: Growth inhibition of human PC3 cells after 48 hrs by sulforhodamine B assay; settings: PC-3, 48 h; method in brief: as §1
[15] = system: NCI-H460; experiment: Growth inhibition of human NCI-H460 cells after 48 hrs by sulforhodamine B assay; settings: NCI-H460, 48 h; method in brief: as §1
[16] = system: OVCAR-8; experiment: Growth inhibition of human OVCAR8 cells after 48 hrs by sulforhodamine B assay; settings: OVCAR-8, 48 h; method in brief: as §1
[17] = system: MCF7; experiment: Growth inhibition of human MCF7 cells after 48 hrs by sulforhodamine B assay; settings: MCF7, 48 h; method in brief: as §1
[18] = system: SF-268; experiment: Anticancer activity against human SF268 cells assessed as cell growth at 100 uM after 48 hrs by sulforhodamine B assay; settings: SF-268, 48 h, read-out: Activity
[19] = Growth inhibition of human Hs 578T cells after 48 hrs by sulforhodamine B assay; method in brief: as §1
[20] = system: UO-31; experiment: Growth inhibition of human UO31 cells after 48 hrs by sulforhodamine B assay; settings: UO-31, 48 h; method in brief: as §2
[21] = system: SK-OV-3; experiment: Growth inhibition of human SKOV3 cells after 48 hrs by sulforhodamine B assay; settings: SK-OV-3, 48 h; method in brief: as §1
[22] = system: SF-295; experiment: Growth inhibition of human SF295 cells after 48 hrs by sulforhodamine B assay; settings: SF-295, 48 h; method in brief: as §1
[23] = system: COLO 205; experiment: Growth inhibition of human COLO205 cells after 48 hrs by sulforhodamine B assay; settings: COLO 205, 48 h; method in brief: as §1
[24] = system: NCI-H522; experiment: Growth inhibition of human NCI-H522 cells after 48 hrs by sulforhodamine B assay; settings: NCI-H522, 48 h; method in brief: as §1
[25] = system: OVCAR-3; experiment: Growth inhibition of human OVCAR-3 cells after 48 hrs by sulforhodamine B assay; settings: OVCAR-3, 48 h; method in brief: as §1
[26] = system: SF-268; experiment: Growth inhibition of human SF268 cells after 48 hrs by sulforhodamine B assay; settings: SF-268, 48 h; method in brief: as §1
[27] = system: KM12; experiment: Growth inhibition of human KM12 cells after 48 hrs by sulforhodamine B assay; settings: KM12, 48 h; method in brief: as §1
[28] = system: SNB-19; experiment: Growth inhibition of human SNB19 cells after 48 hrs by sulforhodamine B assay; settings: SNB-19, 48 h; method in brief: as §2
[29] = system: MDA-MB-231; experiment: Growth inhibition of human MDA-MB-231 cells after 48 hrs by sulforhodamine B assay; settings: MDA-MB-231, 48 h; method in brief: as §1
[30] = system: CAKI-1; experiment: Growth inhibition of human Caki1 cells after 48 hrs by sulforhodamine B assay; settings: CAKI-1, 48 h; method in brief: as §1
[31] = read-out: pLC50 (the source's name) (converted)

Nc1cc(N)c2nc(-c3ccccc3)c(NCc3ccc(Cl)c(Cl)c3)nc2c1
GI50 [1]: 13.5 µM
LC50 [1]: 69.2 µM
TGI ([1]; read-out: pTGI (converted)): 30.2 µM
GI50 [2]: 1950 nM
CC50 [2, 31]: 29.5 µM
TGI ([2]; read-out: pTGI (converted)): 5.89 µM
GI50 [3]: 2750 nM
CC50 [3, 31]: 52.5 µM
TGI ([3]; read-out: pTGI (converted)): 7.59 µM
GI50 [4]: 24 µM
CC50 [4, 31]: 69.2 µM
TGI ([4]; read-out: pTGI (converted)): 40.7 µM
GI50 [5]: 3.47 µM
CC50 [5, 31]: 34.7 µM
TGI ([5]; read-out: pTGI (converted)): 10.7 µM
GI50 [6]: 4.57 µM
CC50 [6, 31]: 43.7 µM
TGI ([6]; read-out: pTGI (converted)): 15.8 µM
growth at 100 µM [7]: 0%
GI50 [8]: 2090 nM
LC50 (50% net cell kill) [8]: > 100 µM
GI50 [9]: 11.7 µM
CC50 [9, 31]: > 100 µM
TGI ([9]; read-out: pTGI (converted)): > 100 µM
GI50 [10]: 13.2 µM
CC50 [10, 31]: 70.8 µM
TGI ([10]; read-out: pTGI (converted)): 30.2 µM
GI50 [11]: 15.8 µM
LC50 [11]: 64.6 µM
TGI ([11]; read-out: pTGI (converted)): 31.6 µM
growth at 100 µM [12]: 0%
GI50 [13]: 12.9 µM
CC50 [13, 31]: 72.4 µM
TGI ([13]; read-out: pTGI (converted)): 30.2 µM
GI50 [14]: 1740 nM
CC50 [14, 31]: 19.1 µM
TGI ([14]; read-out: pTGI (converted)): 5.13 µM
GI50 [15]: 20.9 µM
LC50 (50% net cell kill) [15]: > 100 µM
TGI ([15]; read-out: pTGI (converted)): 46.8 µM
GI50 [16]: 3.39 µM
CC50 [16, 31]: > 100 µM
TGI ([16]; read-out: pTGI (converted)): 13.5 µM
GI50 [17]: 12.3 µM
CC50 [17, 31]: > 100 µM
TGI ([17]; read-out: pTGI (converted)): 53.7 µM
growth at 100 µM [18]: 0%
GI50 [19]: 5.89 µM
CC50 [19, 31]: > 100 µM
TGI ([19]; read-out: pTGI (converted)): 46.8 µM
GI50 [20]: 4.17 µM
CC50 [20, 31]: > 100 µM
TGI ([20]; read-out: pTGI (converted)): > 100 µM
GI50 [21]: 18.6 µM
CC50 [21, 31]: 69.2 µM
TGI ([21]; read-out: pTGI (converted)): 36.3 µM
GI50 [22]: 15.5 µM
LC50 (50% net cell kill) [22]: 89.1 µM
TGI ([22]; read-out: pTGI (converted)): 37.2 µM
GI50 [23]: 17 µM
LC50 (50% net cell kill) [23]: 66.1 µM
TGI ([23]; read-out: pTGI (converted)): 33.9 µM
GI50 [24]: 2040 nM
LC50 [24]: 22.4 µM
TGI ([24]; read-out: pTGI (converted)): 4.9 µM
GI50 [25]: 2630 nM
CC50 [25, 31]: 31.6 µM
TGI ([25]; read-out: pTGI (converted)): 6.92 µM
GI50 [26]: 20 µM
LC50 [26]: > 100 µM
TGI ([26]; read-out: pTGI (converted)): 55 µM
GI50 [27]: 3.39 µM
LC50 (50% net cell kill) [27]: > 100 µM
TGI ([27]; read-out: pTGI (converted)): 21.4 µM
GI50 [28]: 22.4 µM
LC50 [28]: > 100 µM
TGI ([28]; read-out: pTGI (converted)): 51.3 µM
GI50 [29]: 1580 nM
CC50 [29, 31]: > 100 µM
TGI ([29]; read-out: pTGI (converted)): 4.47 µM
GI50 [30]: 13.2 µM
CC50 [30, 31]: > 100 µM
TGI ([30]; read-out: pTGI (converted)): 52.5 µM
